Experimental data from ChEMBL document CHEMBL2412970, “Synthesis and anticancer activity of 2,4-disubstituted furo[3,2-b]indole derivatives” (Eur J Med Chem, 2013).
Active and inactive are the calls of the source. No cut-off for these calls is given here.

What was measured:
A498 [1] = assay: Cell cycle arrest in human A498 cells assessed as accumulation at sub-G1 phase at 0.5 uM after 24 hrs by propidium iodide staining-based flow cytometry (reference value: 0.10 +/- 0.07%); format: functional
A498 [2] = assay: Induction of apoptosis in human A498 cells assessed as late apoptotic cells at 0.5 uM after 36 hrs by AnnexinV/FITC-propidium iodide staining-based flow cytometry (reference value: 9.6%); format: functional
In short: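 Flow cytometry with annexin V-FITC/PI double labeling of A498 cells treated for 12, 24, 36 or 48 h; untreated cells served as the 0 h control. Stained in binding buffer for 15 min at room temperature in the dark, with more binding buffer added just before analysis. Annexin V+/PI− (Q4) counted as early apoptotic and annexin V+/PI+ (Q2) as late apoptotic.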

A498 [3] = assay: Induction of apoptosis in human A498 cells assessed as early apoptotic cells at 0.5 uM after 36 hrs by AnnexinV/FITC-propidium iodide staining-based flow cytometry (reference value: 3.9%); format: functional
A498 [4] = assay: Induction of apoptosis in human A498 cells assessed as early apoptotic cells at 0.5 uM after 12 hrs by AnnexinV/FITC-propidium iodide staining-based flow cytometry (reference value: 3.9%); format: functional
A498 [5] = assay: Cytotoxicity against human A498 cells assessed as cell shrinkage at 0.5 uM after 24 hrs by phase contrast microscopy; format: functional, cell-based
In short: (§1)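 A498 cells were plated at 5 × 10⁵ per well and exposed to 0.5 µM for 24 h. Cell rounding and shrinkage were scored by microscopy against untreated control cells.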

A498 [6] = assay: Cytotoxicity against human A498 cells assessed as cell rounding at 0.5 uM after 24 hrs by phase contrast microscopy; format: functional, cell-based; in short: as §1
T47D = assay: Cytotoxicity against human T47D cells after 48 hrs by sulforhodamine B assay; format: functional
MCF7 = assay: Cytotoxicity against human MCF7 cells after 48 hrs by sulforhodamine B assay; format: functional; settings: MCF7, 48 h
OVCAR-3 = assay: Cytotoxicity against human OVCAR3 cells after 48 hrs by sulforhodamine B assay; format: functional; settings: OVCAR-3, 48 h
SK-MEL-28 = assay: Cytotoxicity against human SK-MEL-28 cells after 48 hrs by sulforhodamine B assay; format: functional; settings: SK-MEL-28, 48 h
SK-MEL-2 = assay: Cytotoxicity against human SK-MEL-2 cells after 48 hrs by sulforhodamine B assay; format: functional; settings: SK-MEL-2, 48 h
SF-295 = assay: Cytotoxicity against human SF295 cells after 48 hrs by sulforhodamine B assay; format: functional; settings: SF-295, 48 h
HT-29 = assay: Cytotoxicity against human HT-29 cells after 48 hrs by sulforhodamine B assay; format: functional; settings: HT-29, 48 h
HCC 2998 = assay: Cytotoxicity against human HCC2998 cells after 48 hrs by sulforhodamine B assay; format: functional; settings: HCC 2998, 48 h
NCI-H522 = assay: Cytotoxicity against human NCI-H522 cells after 48 hrs by sulforhodamine B assay; format: functional; settings: NCI-H522, 48 h
NCI-H322M = assay: Cytotoxicity against human NCI-H322M cells after 48 hrs by sulforhodamine B assay; format: functional
A498 [7] = assay: Cell cycle arrest in human A498 cells assessed as accumulation at G2/M phase at 0.5 uM after 24 hrs by propidium iodide staining-based flow cytometry (reference value: 5.39 +/- 0.01%); format: functional
A498 [8] = assay: Cell cycle arrest in human A498 cells assessed as accumulation at S phase at 0.5 uM after 36 hrs by propidium iodide staining-based flow cytometry (reference value: 15.92 +/- 0.03%); format: functional
A498 [9] = assay: Cell cycle arrest in human A498 cells assessed as accumulation at S phase at 0.5 uM after 24 hrs by propidium iodide staining-based flow cytometry (reference value: 15.92 +/- 0.03%); format: functional
A498 [10] = assay: Cell cycle arrest in human A498 cells assessed as accumulation at G0/G1 phase at 0.5 uM after 48 hrs by propidium iodide staining-based flow cytometry (reference value: 78.70 +/- 0.02%); format: functional
A498 [11] = assay: Cell cycle arrest in human A498 cells assessed as accumulation at sub-G1 phase at 0.5 uM after 36 hrs by propidium iodide staining-based flow cytometry (reference value: 0.10 +/- 0.07%); format: functional
A498 [12] = assay: Induction of apoptosis in human A498 cells assessed as increase in AIF level at 0.5 uM after 6 to 48 hrs by Western blotting analysis; format: functional, cell-based
In short: (§2)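 A498 cells exposed for 6, 12, 24, 36 or 48 h, then washed in PBS and lysed. Lysates were held on ice for 30 min and spun at 12 000g for 20 min. Supernatant protein was measured by Bradford assay, run on 10% SDS-PAGE and transferred to nitrocellulose. Blots were probed for AIF, Endo G, Apaf-1, cytochrome c, caspase 9 and caspase 3, with β-actin as loading control; n = 3 independent experiments.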

A498 [13] = assay: Induction of apoptosis in human A498 cells assessed as increase in Endo G level at 0.5 uM after 6 to 48 hrs by Western blotting analysis; format: functional, cell-based; in short: as §2
A498 [14] = assay: Induction of cell cycle arrest at G2/M phase in human A498 cells assessed as increase in CDK1 expression at 0.5 uM after 6 hrs by Western blotting analysis; format: functional, cell-based
In short: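 A498 cells exposed to 0.5 µM for 6, 12, 24, 36 or 48 h, then lysed on ice 30 min and spun 12 000g 20 min. Protein measured by Bradford; 20 µg per lane run on 10% SDS-PAGE, transferred to nitrocellulose, probed for cyclin B1 and CDK1, β-actin as loading control; n = 3 independent experiments.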

A498 [15] = assay: Cell cycle arrest in human A498 cells assessed as accumulation at sub-G1 phase at 0.5 uM by propidium iodide staining-based flow cytometry; format: functional; settings: TDE = time-dependent effect
A498 [16] = assay: Cell cycle arrest in human A498 cells assessed as accumulation at G2/M phase at 0.5 uM by propidium iodide staining-based flow cytometry; format: functional; settings: TDE = time-dependent effect
COLO 205 = assay: Cytotoxicity against human COLO205 cells after 48 hrs by MTT assay; format: functional, cell-based; settings: COLO 205, 48 h
In short: (§3)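 Cells were treated with a range of concentrations for 48 h. Viability was read by MTT: formazan was dissolved in DMSO and absorbance read at 570 nm. Untreated or 0.1% DMSO cells served as control. Data are mean from three independent experiments. HL-60, H460 and COLO 205 were kept in RPMI-1640 with 10% FBS and penicillin/streptomycin.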

[17] = Cytotoxicity against human Hep3B cells after 48 hrs by MTT assay; format: functional, cell-based, Hep 3B2
[18] = Cytotoxicity against human H460 cells after 48 hrs by MTT assay; format: functional, cell-based; settings: NCI-H460, 48 h; in short: as §3
[19] = read-out: pLC50 (the source's name) (converted)

OCc1ccc(Cn2c3ccccc3c3oc(CO)cc32)o1
Activity (A498 [1]): 0.91% | Activity (A498 [2]): 20.3% | Activity (A498 [3]): 21.5% | Activity (A498 [4]): 5% | Activity (A498 [5]): Active | Activity (A498 [6]): Active | GI50 (T47D): 1.62 µM | CC50 (T47D; [19]): > 100 µM | TGI (T47D; read-out: pTGI): > 100 µM | GI50 (MCF7): 9.33 µM | CC50 (MCF7; [19]): > 100 µM | TGI (MCF7; read-out: pTGI): > 100 µM | GI50 (OVCAR-3): 8.91 µM | CC50 (OVCAR-3; [19]): > 100 µM | TGI (OVCAR-3; read-out: pTGI): > 100 µM | GI50 (SK-MEL-28): > 100 µM | CC50 (SK-MEL-28; [19]): > 100 µM | TGI (SK-MEL-28; read-out: pTGI): > 100 µM | GI50 (SK-MEL-2): > 100 µM | CC50 (SK-MEL-2; [19]): > 100 µM | TGI (SK-MEL-2; read-out: pTGI): > 100 µM | GI50 (SF-295): 26.9 µM | CC50 (SF-295; [19]): > 100 µM | TGI (SF-295; read-out: pTGI): > 100 µM | GI50 (HT-29): 41.7 µM | CC50 (HT-29; [19]): > 100 µM | TGI (HT-29; read-out: pTGI): > 100 µM | GI50 (HCC 2998): > 100 µM | CC50 (HCC 2998; [19]): > 100 µM | TGI (HCC 2998; read-out: pTGI): > 100 µM | GI50 (NCI-H522): 39.8 µM | CC50 (NCI-H522; [19]): > 100 µM | TGI (NCI-H522; read-out: pTGI): > 100 µM | GI50 (NCI-H322M): > 100 µM | CC50 (NCI-H322M; [19]): > 100 µM | TGI (NCI-H322M; read-out: pTGI): > 100 µM | Activity (A498 [7]): 11.37% | Activity (A498 [8]): 14.33% | Activity (A498 [9]): 15.98% | Activity (A498 [10]): 71.26% | Activity (A498 [11]): 3.16% | Activity (A498 [12]): Active | Activity (A498 [13]): Active | Activity (A498 [14]): Active | Activity (A498 [15]): tde | Activity (A498 [16]): tde | IC50 (COLO 205): 31.1 µM | IC50 [17]: > 50 µM | IC50 [18]: 74.1 µM
